Measurements taken from ChEMBL document CHEMBL1144782, “Isoindolo[2,1-a]quinoxaline derivatives, novel potent antitumor agents with dual inhibition of tubulin polymerization and topoisomerase I” (2008).
Values joined by “and” are separate entries in the source; they are usually repeats but may differ in a detail not shown here. Identical values can stand only once.

Tests used:
[1] = system: KM12; assay: Antitumor activity against human KM12 cells; assay type: functional; settings: for TGI: read-out: pTGI (converted)
How it was run: (§1)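 Run by the NCI in its in vitro disease-oriented screen of about 60 human tumour cell lines. For each line it reports pGI50 (50% net growth inhibition), pTGI (total growth inhibition) and pLC50 (50% net cell death), each as –log molar concentration. Where an effect was not reached within the tested range, the highest tested concentration was used.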

[2] = system: MCF7; assay: Growth inhibition of human multidrug-resistant MCF7 cells after 72 hrs by MTT assay; assay type: functional; settings: MCF7, 72 h
How it was run: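 Growth inhibition by MTT after 72 h incubation. Resistant sublines: LoVoDoxo and MCF-7 MDR were kept in 0.1 µg/mL doxorubicin; CEMVbl-100 was selected against vinblastine. GI50 given as mean ± SEM of three independent experiments. Resistance index is resistant-line GI50 over parental GI50.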

[3] = system: OVCAR-4; assay: Antitumor activity against human OVCAR4 cells; assay type: functional; settings: for TGI: read-out: pTGI (converted); how it was run: as §1
[4] = system: MOLT-4; assay: Antitumor activity against human MOLT4 cells; assay type: functional; settings: for TGI: read-out: pTGI (converted); how it was run: as §1
[5] = system: SF-268; assay: Antitumor activity against human SF268 cells; assay type: functional; settings: for CC50: read-out: Log LC50 (the source's name) (converted); for TGI: read-out: pTGI (converted); how it was run: as §1
[6] = system: OVCAR-5; assay: Antitumor activity against human OVCAR5 cells; assay type: functional; settings: for TGI: read-out: pTGI (converted); how it was run: as §1
[7] = system: SR; assay: Antitumor activity against human SR cells; assay type: functional; settings: for TGI: read-out: pTGI (converted)
How it was run: (§2)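 NCI 60-cell-line screen. Parameters were GI50 (50% net growth inhibition), TGI and LC50, each reported as –log molar concentration. Where an effect was not reached within the tested range, the highest tested concentration was used in the calculation.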

[8] = system: DU-145; assay: Antitumor activity against human DU145 cells; assay type: functional; settings: for CC50: read-out: Log LC50 (the source's name) (converted); how it was run: as §1
[9] = system: T47D; assay: Antitumor activity against human T47D cells; assay type: functional; settings: for TGI: read-out: pTGI (converted); how it was run: as §2
[10] = system: HCT-15; assay: Antitumor activity against human HCT15 cells; assay type: functional; settings: for CC50: read-out: Log LC50 (the source's name) (converted); for TGI: read-out: pTGI (converted); how it was run: as §1
[11] = Antitumor activity against human […] cells; assay type: functional; settings: for TGI: read-out: pTGI (converted); how it was run: as §1
[12] = system: ACHN; assay: Antitumor activity against human ACHN cells; assay type: functional; settings: for TGI: read-out: pTGI (converted); how it was run: as §1
[13] = system: SK-MEL-5; assay: Antitumor activity against human SKMEL5 cells; assay type: functional; settings: for TGI: read-out: pTGI (converted); how it was run: as §1
[14] = biological target: Tubulin (Sus scrofa) (UniProt P02554+P02550); assay: Inhibition of pig brain tubulin polymerization
[15] = system: SNB-75; assay: Antitumor activity against human SNB75 cells; assay type: functional; settings: Homo sapiens, SNB-75; for TGI: read-out: pTGI (converted); how it was run: as §1
[16] = system: NCI-H522; assay: Antitumor activity against human NCI-H522 cells; assay type: functional; settings: for CC50: read-out: Log LC50 (the source's name) (converted); for TGI: read-out: pTGI (converted); how it was run: as §1
[17] = system: EKVX; assay: Antitumor activity against human EKVX cells; assay type: functional; settings: for TGI: read-out: pTGI (converted); how it was run: as §1
[18] = system: M14; assay: Antitumor activity against human M14 cells; assay type: functional; settings: for CC50: read-out: Log LC50 (the source's name) (converted); for TGI: read-out: pTGI (converted); how it was run: as §1
[19] = system: RPMI-8226; assay: Antitumor activity against human RPMI8226 cells; assay type: functional; settings: for CC50: read-out: Log LC50 (the source's name) (converted); for TGI: read-out: pTGI (converted); how it was run: as §1
[20] = system: HCT-116; assay: Antitumor activity against human HCT116 cells; assay type: functional; settings: for TGI: read-out: pTGI (converted); how it was run: as §1
[21] = system: SF-539; assay: Antitumor activity against human SF539 cells; assay type: functional; settings: for TGI: read-out: pTGI (converted); how it was run: as §1
[22] = system: U-251; assay: Antitumor activity against human U251 cells; assay type: functional; settings: for CC50: read-out: Log LC50 (the source's name) (converted); for TGI: read-out: pTGI (converted); how it was run: as §2
[23] = system: MCF7; assay: Antitumor activity against human MCF7 cells; assay type: functional; settings: for TGI: read-out: pTGI (converted); how it was run: as §1
[24] = system: LOX IMVI; assay: Antitumor activity against human LOXIMVI cells; assay type: functional; settings: for TGI: read-out: pTGI (converted); how it was run: as §1
[25] = system: HOP-62; assay: Antitumor activity against human HOP62 cells; assay type: functional; how it was run: as §1

Sequence of Tubulin (Sus scrofa) (P02550 whole entry, looked up): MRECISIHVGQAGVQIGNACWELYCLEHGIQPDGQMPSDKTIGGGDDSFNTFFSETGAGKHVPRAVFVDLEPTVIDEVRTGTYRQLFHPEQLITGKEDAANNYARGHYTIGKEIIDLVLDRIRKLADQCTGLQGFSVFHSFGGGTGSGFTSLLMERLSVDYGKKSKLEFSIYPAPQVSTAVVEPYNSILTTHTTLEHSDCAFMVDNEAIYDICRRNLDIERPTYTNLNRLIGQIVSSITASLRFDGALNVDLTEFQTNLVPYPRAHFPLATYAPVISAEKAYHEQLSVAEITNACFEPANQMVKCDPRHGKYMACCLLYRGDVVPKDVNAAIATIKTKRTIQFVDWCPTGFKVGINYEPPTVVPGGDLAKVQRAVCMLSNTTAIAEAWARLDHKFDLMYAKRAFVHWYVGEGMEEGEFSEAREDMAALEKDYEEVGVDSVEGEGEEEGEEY
Sequence of Tubulin (Sus scrofa) (P02554 whole entry, looked up): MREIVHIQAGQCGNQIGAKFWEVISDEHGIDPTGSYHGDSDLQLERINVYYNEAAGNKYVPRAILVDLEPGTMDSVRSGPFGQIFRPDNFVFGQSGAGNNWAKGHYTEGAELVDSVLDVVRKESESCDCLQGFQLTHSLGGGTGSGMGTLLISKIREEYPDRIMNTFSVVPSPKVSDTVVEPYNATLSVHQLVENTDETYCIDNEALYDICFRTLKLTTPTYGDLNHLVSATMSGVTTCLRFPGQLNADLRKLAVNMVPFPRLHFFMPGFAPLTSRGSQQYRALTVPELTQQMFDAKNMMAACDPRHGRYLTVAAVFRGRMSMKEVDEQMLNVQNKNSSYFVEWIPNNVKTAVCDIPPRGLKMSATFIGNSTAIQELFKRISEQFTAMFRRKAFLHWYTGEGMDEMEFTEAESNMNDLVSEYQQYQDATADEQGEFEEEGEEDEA

SMILES: O=c1[nH]c2cc(Cl)c(Cl)cc2n2cc3ccccc3c12
- GI50 [1]: 17.4 µM
- LC50 (50% net cell death) [1]: 56.2 µM
- TGI [1]: 30.9 µM
- GI50 [2]: 7.6 µM
- GI50 [3]: 20.4 µM
- LC50 (50% net cell kill) [3]: > 100 µM
- TGI [3]: 50.1 µM
- GI50 [4]: 18.6 µM
- LC50 [4]: 72.4 µM
- TGI [4]: 37.2 µM
- GI50 [5]: 24 µM
- CC50 [5]: 75.9 µM
- TGI [5]: 42.7 µM
- GI50 [6]: 17 µM
- LC50 (50% net cell death) [6]: 55 µM
- TGI [6]: 30.9 µM
- GI50 [7]: 17.4 µM
- LC50 [7]: 87.1 µM
- TGI [7]: 38.9 µM
- GI50 [8]: 31.6 µM
- GI50 ([8]; Homo sapiens, DU-145): 17.8 µM
- CC50 ([8]; Homo sapiens, DU-145): 56.2 µM
- GI50 [9]: 30.9 µM
- LC50 [9]: > 100 µM
- TGI [9]: 75.9 µM
- GI50 [10]: 16.6 µM
- CC50 [10]: 55 µM
- TGI [10]: 30.2 µM
- GI50 [11]: 17.4 µM
- LC50 [11]: 61.7 µM
- TGI [11]: 32.4 µM
- GI50 [12]: 15.5 µM
- LC50 (50% net cell kill) [12]: 53.7 µM
- TGI [12]: 28.8 µM
- GI50 [13]: 20 µM
- LC50 [13]: 87.1 µM
- TGI [13]: 41.7 µM
- Activity [14]: > 10 µM
- GI50 [15]: 21.4 µM
- LC50 [15]: > 100 µM
- TGI [15]: 53.7 µM
- GI50 [16]: 10.2 µM
- CC50 [16]: 93.3 µM
- TGI [16]: 30.9 µM
- GI50 [17]: 21.9 µM
- LC50 (50% net cell kill) [17]: 87.1 µM
- TGI [17]: 43.7 µM
- GI50 [18]: 22.9 µM
- CC50 [18]: 69.2 µM
- TGI [18]: 39.8 µM
- GI50 [19]: 22.4 µM
- CC50 [19]: > 100 µM
- TGI [19]: 49 µM
- GI50 [20]: 20.9 µM
- LC50 [20]: 58.9 µM
- TGI [20]: 35.5 µM
- GI50 [21]: 19.1 µM
- LC50 (50% net cell kill) [21]: 81.3 µM
- TGI [21]: 39.8 µM
- GI50 [22]: 16.2 µM
- CC50 [22]: 55 µM
- TGI [22]: 30.2 µM
- GI50 [23]: 21.4 µM
- LC50 (50% net cell kill) [23]: 72.4 µM
- TGI [23]: 39.8 µM
- GI50 [24]: 17.4 µM
- LC50 (50% net cell kill) [24]: 56.2 µM
- TGI [24]: 30.9 µM

SMILES: Cc1cccc2c1[nH]c(=O)c1c3ccccc3cn21
- GI50 [1]: 3.39 µM
- LC50 (50% net cell death) [1]: > 100 µM
- TGI [1]: 22.9 µM
- GI50 [2]: 8.1 µM
- GI50 [3]: 6.76 µM
- LC50 (50% net cell kill) [3]: > 100 µM
- TGI [3]: > 100 µM
- GI50 [4]: 1.82 µM
- LC50 [4]: 20.9 µM
- TGI [4]: 5.62 µM
- GI50 [5]: 3.02 µM
- CC50 [5]: 75.9 µM
- TGI [5]: 8.51 µM
- GI50 [6]: 17.8 µM
- LC50 (50% net cell death) [6]: > 100 µM
- TGI [6]: 66.1 µM
- GI50 [7]: 1.55 µM
- LC50 [7]: 12.6 µM
- TGI [7]: 4.17 µM
- GI50 [8]: 5.25 µM and 17.4 µM
- CC50 ([8]; Homo sapiens, DU-145): 41.7 µM
- GI50 [9]: 11.5 µM
- LC50 [9]: > 100 µM
- TGI [9]: 49 µM
- GI50 [10]: 5.25 µM
- CC50 [10]: > 100 µM
- TGI [10]: 31.6 µM
- GI50 [11]: 2.4 µM
- LC50 [11]: > 100 µM
- TGI [11]: 17.4 µM
- GI50 [12]: 4.07 µM
- LC50 (50% net cell kill) [12]: > 100 µM
- TGI [12]: 22.4 µM
- GI50 [13]: 11.7 µM
- LC50 [13]: 49 µM
- TGI [13]: 24 µM
- Activity [14]: > 10 µM
- GI50 [15]: 30.9 µM
- LC50 [15]: > 100 µM
- TGI [15]: > 100 µM
- GI50 [16]: 6.46 µM
- CC50 [16]: > 100 µM
- TGI [16]: 64.6 µM
- GI50 [17]: 5.62 µM
- LC50 (50% net cell kill) [17]: > 100 µM
- TGI [17]: 44.7 µM
- GI50 [18]: 12.6 µM
- CC50 [18]: 77.6 µM
- TGI [18]: 30.9 µM
- GI50 [19]: 2 µM
- CC50 [19]: 60.3 µM
- TGI [19]: 7.08 µM
- GI50 [20]: 2.69 µM
- LC50 [20]: 33.9 µM
- TGI [20]: 11.7 µM
- GI50 [25]: 3.55 µM
- LC50 (50% net cell death) [25]: 51.3 µM
- TGI ([25]; read-out: pTGI (converted)): 15.1 µM
- GI50 [21]: 3.89 µM
- LC50 (50% net cell kill) [21]: 40.7 µM
- TGI [21]: 15.8 µM
- GI50 [22]: 6.61 µM
- CC50 [22]: 45.7 µM
- TGI [22]: 19.5 µM
- GI50 [23]: < 0.01 µM
- LC50 (50% net cell kill) [23]: 39.8 µM
- TGI [23]: 12.6 µM
- GI50 [24]: 6.17 µM
- LC50 (50% net cell kill) [24]: 42.7 µM
- TGI [24]: 18.2 µM
